In brackets after ≈: the same amount, converted by molar mass. Activity calls are given as the source filed them. No cut-off for these calls is given here. Where a SMILES comes first, the peptide text is derived from it. [ ]: non-standard residue; d: D form. Nspe = C[C@H](NCC(=O)O)c1ccccc1; Nlys = NCCCCNCC(=O)O
How the values were obtained:
Micrococcus luteus [1] = assay: Antibacterial activity against Micrococcus luteus at 1 mg/ml after 48 hrs by agar well diffusion method; type: functional, organism-based
How it was run: (§1)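 Compounds dissolved at 1 mg/mL in sterile water; 25 μL placed in 8 mm wells punched in LB agar plates spread with 100 μL overnight culture (grown at 37 °C in Nutrient Broth No. 2 with shaking). Plates incubated 48 h at 37 °C (M. luteus initially at 30 °C, later 37 °C); activity scored as a visible zone of growth inhibition.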

Escherichia coli = assay: Antibacterial activity against Escherichia coli at 1 mg/ml after 48 hrs by agar well diffusion method; type: functional, organism-based; how it was run: as §1
Pseudomonas aeruginosa = assay: Antibacterial activity against Pseudomonas aeruginosa at 1 mg/ml after 48 hrs by agar well diffusion method; type: functional, organism-based; how it was run: as §1
Micrococcus luteus [2] = assay: Antibacterial activity against Micrococcus luteus after 20 hrs by broth microdilution assay; type: functional
How it was run: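 Two-fold serial dilution in Nutrient Broth No. 2 containing 1% DMSO, from 0.60 mM stocks (sterile water, 1% DMSO, sonicated 30 s). Each well received 10 μL overnight M. luteus culture adjusted to OD 0.817 (of a 1 in 10 dilution), 250 μL final volume. Sealed, incubated 20 h at 37 °C, then OD read. MIC is the lowest concentration with no visible growth by eye.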

Row | MIC (Micrococcus luteus [2]) [µM] | SMILES | Activity (Micrococcus luteus [1]) | Activity (Escherichia coli) | Activity (Pseudomonas aeruginosa)
1 | 0.0234 (≈ 0.0779 µg/mL) | C=C(NC(=O)[C@@H](NC(=O)[C@H](Cc1cnc[nH]1)NC(=O)[C@@H](NC(=O)[C@H](CO)NC(=O)[C@@H]1CS[C@@H](C)[C@@H]2NC(=O)[C@H](C)NC(=O)[C@@H](NC(=O)[C@H](CCCCN)NC(=O)[C@H](CCSC)NC(=O)[C@H](CC(N)=O)NC(=O)[C@@H]3CS[C@@H](C)[C@H](NC(=O)[C@H](CCCCN)NC(=O)[C@@H]4CS[C@@H](C)[C@H](NC(=O)[C@@H]5CSC[C@H](NC(=O)/C(=C/C)NC(=O)[C@@H](N)[C@@H](C)CC)C(=O)N[C@@H]([C@@H](C)CC)C(=O)NC(=C)C(=O)N[C@@H](CC(C)C)C(=O)N5)C(=O)N5CCC[C@H]5C(=O)NCC(=O)N4)C(=O)NCC(=O)N[C@@H](C)C(=O)N[C@@H](CC(C)C)C(=O)N[C@@H](CCSC)C(=O)NCC(=O)N3)[C@H](C)SC[C@H](NC2=O)C(=O)N[C@@H](CC(N)=O)C(=O)N1)[C@@H](C)CC)C(C)C)C(=O)N[C@@H](CCCCN)C(=O)O | Active | inactive | inactive
2 | 1.5 (≈ 2.48 µg/mL) | CC[C@H](C)[C@H](N)C(=O)N[C@@H](CC(=O)O)C(=O)N[C@@H](Cc1c[nH]c2ccccc12)C(=O)N[C@@H](CCCCN)C(=O)N[C@@H](CCCCN)C(=O)N[C@@H](CC(C)C)C(=O)N[C@@H](CC(C)C)C(=O)N[C@@H](CC(=O)O)C(=O)N[C@@H](C)C(=O)N[C@@H](C)C(=O)N[C@@H](CCCCN)C(=O)N[C@@H](CCC(N)=O)C(=O)N[C@H](C(=O)N[C@@H](CC(C)C)C(N)=O)[C@@H](C)CC (H-IDWKKLLDAAKQIL-NH2) | Active | inactive | inactive
3 | 1.5 (≈ 2.73 µg/mL) | C[C@@H](c1ccccc1)N(CC(N)=O)C(=O)CN(C(=O)CN(CCCCN)C(=O)CN(C(=O)CN(C(=O)CN(CCCCN)C(=O)CN(C(=O)CN(C(=O)CN(CCCCN)C(=O)CN(C(=O)CN(C(=O)CNCCCCN)[C@@H](C)c1ccccc1)[C@@H](C)c1ccccc1)[C@@H](C)c1ccccc1)[C@@H](C)c1ccccc1)[C@@H](C)c1ccccc1)[C@@H](C)c1ccccc1)[C@@H](C)c1ccccc1 (H-[Nlys][Nspe][Nspe][Nlys][Nspe][Nspe][Nlys][Nspe][Nspe][Nlys][Nspe][Nspe]-NH2) | – | – | –

The remaining lines, values behind:

Row | SMILES | MIC (Micrococcus luteus [2]) [µM] | Activity (Micrococcus luteus [1]) | Activity (Escherichia coli) | Activity (Pseudomonas aeruginosa)
4 | CC[C@H](C)[C@H](NC(=O)CN)C(=O)NCC(=O)N[C@@H](CCCCN)C(=O)N[C@@H](Cc1ccccc1)C(=O)N[C@@H](CC(C)C)C(=O)N[C@@H](CCCCN)C(=O)N[C@@H](CCCCN)C(=O)N[C@@H](C)C(=O)N[C@@H](CCCCN)C(=O)N[C@@H](CCCCN)C(=O)N[C@@H](Cc1ccccc1)C(=O)NCC(=O)N[C@@H](CCCCN)C(=O)N[C@@H](C)C(=O)N[C@@H](Cc1ccccc1)C(=O)N[C@H](C(=O)N[C@@H](CCCCN)C(=O)N[C@H](C(=O)N[C@@H](CC(C)C)C(=O)N[C@@H](CCCCN)C(=O)N[C@@H](CCCCN)C(N)=O)[C@@H](C)CC)C(C)C [PEXIGANAN] (H-GIGKFLKKAKKFGKAFVKILKK-NH2) | 0.75 (≈ 1.86 µg/mL) | – | – | –
5 | C=C1NC(=O)[C@H]([C@@H](C)CC)NC(=O)[C@@H](NC(=O)/C(=C/C)NC(=O)[C@@H](N)[C@@H](C)CC)CSC[C@@H](C(=O)N[C@@H]2C(=O)N3CCC[C@H]3C(=O)NCC(=O)N[C@H](C(=O)N[C@@H](CCCCN)C(=O)NCc3cn(CCCC[C@H](N)C(=O)NCCOCCOCCOCCOCCC(=O)N[C@H](C(=O)N[C@@H](CC(=O)O)C(=O)N[C@@H](Cc4c[nH]c5ccccc45)C(=O)N[C@@H](CCCCN)C(=O)N[C@@H](CCCCN)C(=O)N[C@@H](CC(C)C)C(=O)N[C@@H](CC(C)C)C(=O)N[C@@H](CC(=O)O)C(=O)N[C@@H](C)C(=O)N[C@@H](C)C(=O)N[C@@H](CCCCN)C(=O)N[C@@H](CCC(N)=O)C(=O)N[C@H](C(=O)N[C@@H](CC(C)C)C(N)=O)[C@@H](C)CC)[C@@H](C)CC)nn3)CS[C@H]2C)NC(=O)[C@H](CC(C)C)NC1=O | 3 (≈ 9.73 µg/mL) | Active | inactive | inactive
6 | NC[C@H]1O[C@H](O[C@H]2[C@H](O)[C@@H](O[C@H]3O[C@H](CO)[C@@H](O)[C@H](N)[C@H]3O)[C@H](N)C[C@@H]2N)[C@H](O)[C@@H](O)[C@@H]1O | – | Active | Active | Active
7 | C#CCNC(=O)[C@H](CCCCN)NC(=O)[C@@H]1CS[C@@H](C)[C@H](NC(=O)[C@@H]2CSC[C@H](NC(=O)/C(=C/C)NC(=O)[C@@H](N)[C@@H](C)CC)C(=O)N[C@@H]([C@@H](C)CC)C(=O)NC(=C)C(=O)N[C@@H](CC(C)C)C(=O)N2)C(=O)N2CCC[C@H]2C(=O)NCC(=O)N1 | > 12 | Active | inactive | inactive
